Screening data (PubChem)
This is a sample that favours compounds with a hit; in the whole collection about 3.1% have one here.
Env fusion inh = inhibitors of HIV-1 Env-driven cell-cell fusion, primary screen, HeLa-JRFL effector, CEM21 target cells, luciferase; actives 1.1% (n = 360,000); inhibition, % at 12.3 µM; AID 651610, 2012;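 active = mean replicate inhibition score of at least 50 and every replicate individually at or above 50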;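 note: 0% = plate neutral controls and 100% = maraviroc near 300 nM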
miR122 inh = miR-122 Renilla sensor signal increase in Huh7, primary screen, miR-122 inhibitor project, cell-based, single point, plate reader. actives 0.3% (n = 340,000). Huh7 miR-122 Renilla luciferase sensor, 48 h; neutral wells = 0, positive control = 100. activation (reporter increase), % at 12.5 µM. AID 602342, 2012;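 active = mean replicate activation score at least 90 and every replicate individually at or above 90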;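 note: higher luciferase means less miR-122 activity so hits act as miR-122 inhibitors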
GSIS activator = GLuc luminescence reporter in INS-1E cells, primary screen for activators of glucose-dependent secretion of insulin; INS-1E GLuc reporter insulin secretion, 2-3 h; activation, % at 16.6 µM; actives 0.61% (n = 370,000); AID 743287, 2014;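 active = lowest replicate activation of at least 40%, so every replicate reaches that level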;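 note: 0% = median of neutral control wells and 100% = median of IBMX positive control wells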
F508del corr = F508del CFTR correction, initial screen, CFBE line, single point | AID 720511, 2013 | activity (quench increase), % at 7.58 µM | actives 0.36% (n = 350,000) | CFBE cells, YFP halide quenching; stimulated with forskolin plus potentiator P3; % fluorescence drop versus neutral controls;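 active = mean added fluorescence quench of at least 8% versus neutral control, with both replicates also reaching 8%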;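 note: cells transiently co-express mutant CFTR-F508del with the halide-sensitive YFP; corrector assay measuring rescue of mutant channel to the surface after 24 h compound exposure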
Cneo AK release = Cryptococcus neoformans cell lysis inducers, primary screen, AK release luminescence, single concentration; C. neoformans lysis, adenylate kinase release luminescence, 4 h; normalised: neutral wells 0, clomiphene wells 100; lysis activity, % at 15 µM; actives 0.2% (n = 360,000); AID 651654, 2012;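 active = mean lysis activity across replicates of at least 80%, whatever share of replicates individually reach that level; inactive = mean lysis activity below 80%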
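Schedule: static 4 h at 37 °C with compound, 1 h detection; system: C. neoformans cells; benchmarks: Clomiphene as positive control; buffer or medium: fresh YPD medium; measure: luminescence rise reflecting yeast cell lysis; measured by: luminescent adenylate kinase detection reagent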
rRNA inh HTS = reduced GFP signal of wild-type E. coli, primary screen, bacterial rRNA inhibitor project, GFP/RFP fluorescence, OD600, single point. actives 1.6% (n = 350,000). GFP signal change (wild-type ribosome), % (concentration not given with the values). AID 720706, 2013. E. coli WT GFP vs humanized-ribosome RFP mutants, 24 h; stronger effect = lower value; DMSO median 0, no signal -100;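 active = significant combined selectivity score with lowered wild-type GFP, culture density cut under 30%, mutant RFP and density less affected; inactive = any of these conditions unmet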
Numbers without * were called inactive; / = no result given; ! = repeats disagree; [ ] = dose if it differs, or a comment.

SMILES | Env fusion inh | miR122 inh | GSIS activator | F508del corr | Cneo AK release | rRNA inh HTS
O=C(c1cc(COc2ccc(F)cc2Cl)on1)N1CCC(c2ccncc2)CC1 | 23.6 | -0.2 | -28.7 | 0.7 | / | -39.5
O=C1CC(=O)N(CCNc2ncc(C(F)(F)F)cc2Cl)C(=O)N1 | / | -3.8 | / | / | 1.8 | /
C[C@@H]1CN([C@@H](C)CO)C(=O)c2cc(N(C)C)ccc2O[C@@H]1CN(C)Cc1ccc(C(=O)Nc2ccccc2N)cc1 | -13.8[16.7 µM] | 253.9*[16.7 µM] | / | 6.6 | -1.1 | /
C[C@@H]1CN([C@@H](C)CO)C(=O)c2cccc(NC(=O)C3CCCCC3)c2O[C@H]1CN(C)CC1CCCCC1 | 62.9*[16.7 µM] | 0.8[16.7 µM] | 8.1 | -2.1 | 0.9 | 0.7
COC(=O)C1=C(C)N(Cc2ccccc2C(F)(F)F)C(=NCc2ccc3c(c2)OCO3)NC1c1cccc(F)c1 (centres undefined) | -168.8 | / | 48.7* | 1.9 | / | -42.3
Cc1cc2oc(=O)cc(CN3CCOCC3)c2c(C)c1Cl | 6.4 | -8.9 | 41.3* | 1.0 | 0.9 | 2.7
O/N=C1\CCCc2ccc3ccccc3c21 | -1.8 | / | 0.3 | 0.5 | -11.9 | -38.5*
O=C(Cc1cccs1)N(Cc1ccco1)C1(C(=O)NC2CCCCC2)CCCCC1 | 73.1* | 7.8 | / | / | -0.2 | /
O=C(NCC[C@H]1CC[C@@H](NS(=O)(=O)c2ccccc2)[C@@H](CO)O1)c1cc(Cl)cc(Cl)c1 | 16.5[16.7 µM] | 35.2[16.7 µM] | -7.1 | 0.7 | -1.2 | 0.5
COCCN(Cc1cc2cc3c(cc2nc1Cl)OCO3)C(=O)Nc1ccc(OC)cc1 | 13.9 | / | -5.8 | -0.7 | / | 17.0
Cc1cc(Cl)ccc1NC(=S)NC(C)(C)C | 7.0 | -12.6 | -10.0 | 1.1 | / | -35.4*
C[C@H]1CN([C@@H](C)CO)C(=O)c2cc(C#CC3CCCCC3)cnc2O[C@@H]1CN(C)C(=O)c1ccncc1 | -8.3[16.7 µM] | -3.0[16.7 µM] | -8.8 | -0.5 | 8.6 | 0.3
Cc1ccccc1/C=N/Nc1ccnc2cc(Cl)ccc12 | -18.7 | / | / | / | -1.5 | 1.0
CCOc1ccc(OCC)c(NC(=O)CN2CCN(c3cccc(C)c3)CC2)c1 | / | -0.9 | / | / | 2.1 | /
COCC1CN(CCc2ccc(F)cc2)S(=O)(=O)c2c(F)cccc2O1 (centres undefined) | -8.5 | / | 12.7 | 0.8 | / | -22.1*
O=C(N/N=C/c1ccccn1)c1ccc(NC(=O)c2ccccc2Cl)cc1 | -4.0 | / | 11.7 | 0.8 | -2.3 | -21.0*
COc1ccc2c3c([nH]c2c1)[C@H](CO)N(C(=O)Nc1cccc(F)c1)CC31CN(S(=O)(=O)c2cccc(C)c2)C1 | 75.2*[16.7 µM] | / | 0.9 | 0.4 | / | -2.2
CCC(=O)Nc1cccc(NC(=S)NC(=O)c2cccc(C)c2)c1 | -43.4 | / | / | / | / | -17.1*
CCOC1=C2CN(S(=O)(=O)c3ccc(C)cc3)[C@H](c3ccccc3)C[C@@H]2N(S(=O)(=O)c2ccccc2)[C@H](c2ccccc2)C1 | / | -2.8 | 7.7 | 0.0 | 0.2 | 9.0
CCCCN(C)c1c(C)nc2ccc(C(=O)N(CC)CCN(C)C)cn12 | 62.6* | -11.7 | 10.1 | -4.6 | 0.3 | 1.9
Cc1ccc(O)c(CN(C)Cc2cc(C)ccc2O)c1 | -23.8 | 1.0 | / | -3.6 | -1.1 | /
O=C(NCCN1CCN(C(=O)c2cccc(Br)c2)CC1)C(=O)NCc1ccccc1 | 7.5 | 1.1 | 7.2 | 1.9 | -0.9 | -1.4
C[C@H](CO)N1C[C@H](C)[C@H](CN(C)C(=O)Cc2cccnc2)Oc2cc(C#Cc3ccccc3F)ccc2S1(=O)=O | 25.8[16.7 µM] | 10.4[16.7 µM] | -9.2 | -0.3 | 32.6 | -9.2
COc1ccc(NC(=O)Nc2ccc3c(c2)C(=O)N([C@@H](C)CO)C[C@H](C)[C@H](CN(C)C)OCCCC[C@H](C)O3)cc1 | 23.8[16.7 µM] | -5.5[16.7 µM] | 1.3 | -0.8 | 2.9 | 1.6
C[C@@H]1CN([C@@H](C)CO)C(=O)c2cccc(NC(=O)c3nc4ccccc4s3)c2O[C@@H]1CN(C)C(=O)NC1CCCCC1 | / | 1.3[16.7 µM] | -23.2 | -2.0 | 2.7 | -9.7
SMILES | Env fusion inh | miR122 inh | GSIS activator | F508del corr | Cneo AK release | rRNA inh HTS
CCC(=O)N(C)C[C@@H]1Oc2ncc(-c3ccc(C#N)cc3)cc2C(=O)N([C@H](C)CO)C[C@@H]1C | 0.6[16.7 µM] | 0.5[16.7 µM] | 11.5 | 1.3 | -1.7 | 1.1
COC(=O)[C@]12C[C@H](CC(=O)N3CCN(C(=O)C4CC4)CC3)C(=O)N(CCC3=CCCCC3)C1=C[C@H](C(C)(C)C)O[C@@H]2C | 56.8* | / | / | 0.5 | / | 1.4
COc1ccc(Nc2nc(N)nc(CSC(=S)N3CCCCC3C)n2)cc1 (centres undefined) | 1.6 | / | -1.4 | 2.6 | / | -22.4*
COc1ccc(-c2nnc(-c3cccs3)o2)cc1OC | -199.1 | -9.2 | 72.8* | / | -0.7 | /
COc1ccccc1N1CCN(C(=O)c2ccc3noc(-c4ccccc4)c3c2)CC1 | 6.0 | 2.7 | -45.7 | -3.1 | 2.5 | -13.5*
Cc1ccc(S(=O)(=O)N2CCC(=O)N(CCOCc3ccc(C(F)(F)F)cc3)CC2)cc1 | 68.6* | / | -43.1 | 1.8 | -1.9 | -31.6
COc1cc(C(=O)N/N=C(\c2ccccc2)c2ccccn2)cc(OC)c1OC | 24.7 | / | 7.1 | 12.5* | / | -11.8
COc1ccc(CNC(=O)C[C@H]2C[C@@H]3c4cc(NS(=O)(=O)c5ccc(F)cc5)ccc4O[C@@H]3[C@H](CO)O2)cc1 | / | 3.0[16.7 µM] | -7.3 | -0.3 | -3.0 | -3.8
Cc1[nH]c2ccccc2c1/C=N/Nc1nncn1N | -41.2 | / | -10.4 | 3.7 | / | -29.7*
O=C(NC1CCCCC1)N[C@@H]1CC[C@@H](CCNS(=O)(=O)c2ccc(Cl)cc2)O[C@H]1CO | -8.1[16.7 µM] | / | -9.6 | -2.6 | 93.6* | -3.4
Cc1ccccc1NS(=O)(=O)c1cc(C(=O)N2CCc3ccccc3C2)ccc1C | 1.1 | 177.0* | -38.3 | / | / | /
O=C(CCCN1CCC(O)(c2cccc(C(F)(F)F)c2)CC1)c1ccc(F)cc1 | 2.3 | -6.1 | -23.7 | 8.3* | -1.4 | /
CC(=O)Nc1ccc(NC(=O)C(C)c2cccc(C(=O)c3ccccc3)c2)cc1 (centres undefined) | 13.2 | / | 27.0 | / | / | /
C[C@@H]1CN([C@H](C)CO)C(=O)c2cc(C#CCc3ccccc3)cnc2O[C@@H]1CN(C)C(=O)C1CC1 | -2.3[16.7 µM] | 12.9[16.7 µM] | 17.2 | -2.6 | -6.8 | 0.8
CN(C)c1cncc(C(=O)O)c1 | -6.5 | / | 63.2* | / | / | 15.7
O=C(COC(=O)CCC(=O)c1ccccc1)NCCc1ccccc1 | 7.9 | 1.6 | 16.5 | -1.2 | 1.1 | 2.6
CC(=O)C(C(c1ccccc1)N1CCOCC1)N1CCOCC1 (centres undefined) | 0.9 | -7.0 | 27.2 | -1.4 | 0.1 | 14.1
Cc1ccc(S(=O)(=O)N2CCC(=O)N(CCOC(=O)Nc3cccc(Cl)c3)CC2)cc1 | 92.0* | -5.0 | -47.2 | -1.6 | 1.1 | -42.6
